Experimental data: ChEMBL document CHEMBL1949585, “Design, synthesis and evaluation of telomerase inhibitory, hTERT repressing, and anti-proliferation activities of symmetrical 1,8-disubstituted amidoanthraquinones” (Eur J Med Chem, 2012)

Experiments:
[1] = Cytotoxicity against human H1299 cells assessed as cell growth at 1 uM after 48 hrs by MTT assay; format: functional; conditions: NCI-H1299, 48 h, read-out: Activity
Procedure, shortened: (§1)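 H1299 non-small lung cancer cells were grown in RPMI 1640 with 10% FBS and penicillin/streptomycin at 37 °C in 5% CO2. About 2×10³ cells were seeded per well and held 24 h, then washed with PBS and given fresh medium. Compound, freshly dissolved in DMSO and diluted in complete medium, was added for 48 h. MTT was read at 550 nm after SDS/DMF lysis at 37 °C for 16 h. Values are from three experiments, untreated = 100%, ±SD.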

[2] = Cytotoxicity against human H1299 cells assessed as cell growth at 10 uM after 48 hrs by MTT assay; format: functional; conditions: NCI-H1299, 48 h, read-out: Activity; procedure, shortened: as §1
[3] = Cytotoxicity against human H1299 cells assessed as cell growth at 100 uM after 48 hrs by MTT assay; format: functional; conditions: NCI-H1299, 48 h, read-out: Activity; procedure, shortened: as §1
HL-60(TB) = assay: Cytotoxicity against human HL-60(TB) cells assessed as cell growth at 10 uM relative to control; format: functional; conditions: read-out: Activity
Procedure, shortened: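 Tested in the NCI 60 human tumour cell line panel, covering nine cancer cell types, at a single concentration. The value is the mean growth percentage of treated cells, with untreated control cells taken as 100%.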

A549 = assay: Cytotoxicity against human A549 cells assessed as cell growth at 10 uM relative to control; format: functional; conditions: read-out: Activity
Procedure, shortened: (§2)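 Single-concentration screen in the NCI 60 human tumour cell line panel covering nine cancer types. Values are the mean growth percentage of compound-treated cells, with untreated control cells set as 100%.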

HOP-62 = assay: Cytotoxicity against human HOP62 cells assessed as cell growth at 10 uM relative to control; format: functional; conditions: read-out: Activity; procedure, shortened: as §2
HOP-92 = assay: Cytotoxicity against human HOP92 cells assessed as cell growth at 10 uM relative to control; format: functional; conditions: read-out: Activity; procedure, shortened: as §2
NCI-H226 = assay: Cytotoxicity against human NCI-H226 cells assessed as cell growth at 10 uM relative to control; format: functional; conditions: read-out: Activity; procedure, shortened: as §2
NCI-H23 = assay: Cytotoxicity against human NCI-H23 cells assessed as cell growth at 10 uM relative to control; format: functional; conditions: read-out: Activity; procedure, shortened: as §2
NCI-H460 = assay: Cytotoxicity against human NCI-H460 cells assessed as cell growth at 10 uM relative to control; format: functional; conditions: read-out: Activity; procedure, shortened: as §2
NCI-H522 = assay: Cytotoxicity against human NCI-H522 cells assessed as cell growth at 10 uM relative to control; format: functional; conditions: read-out: Activity; procedure, shortened: as §2
HCC 2998 = assay: Cytotoxicity against human HCC2998 cells assessed as cell growth at 10 uM relative to control; format: functional; conditions: read-out: Activity; procedure, shortened: as §2
HCT-15 = assay: Cytotoxicity against human HCT15 cells assessed as cell growth at 10 uM relative to control; format: functional; conditions: read-out: Activity; procedure, shortened: as §2
HT-29 = assay: Cytotoxicity against human HT-29 cells assessed as cell growth at 10 uM relative to control; format: functional; conditions: read-out: Activity; procedure, shortened: as §2
KM12 = assay: Cytotoxicity against human KM12 cells assessed as cell growth at 10 uM relative to control; format: functional; conditions: read-out: Activity; procedure, shortened: as §2
SW-620 = assay: Cytotoxicity against human SW620 cells assessed as cell growth at 10 uM relative to control; format: functional; conditions: read-out: Activity
Procedure, shortened: (§3)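 Run in the NCI 60-cell human tumour panel. Cells were exposed to 10 µM compound, and growth was given as a percentage of untreated control cells set to 100%.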

BT-549 = assay: Cytotoxicity against human BT549 cells assessed as cell growth at 10 uM relative to control; format: functional; conditions: read-out: Activity; procedure, shortened: as §2
[4] = Cytotoxicity against human Hs 578T cells assessed as cell growth at 10 uM relative to control; format: functional; conditions: read-out: Activity; procedure, shortened: as §2
MDA-MB-435 = assay: Cytotoxicity against human MDA-MB-435 cells assessed as cell growth at 10 uM relative to control; format: functional; conditions: read-out: Activity; procedure, shortened: as §2
MDA-MB-468 = assay: Cytotoxicity against human MDA-MB-468 cells assessed as cell growth at 10 uM relative to control; format: functional; conditions: read-out: Activity; procedure, shortened: as §2
NCI/ADR-RES = assay: Cytotoxicity against human NCI/ADR-RES cells assessed as cell growth at 10 uM relative to control; format: functional; conditions: read-out: Activity; procedure, shortened: as §2
T47D = assay: Cytotoxicity against human T47D cells assessed as cell growth at 10 uM relative to control; format: functional; conditions: read-out: Activity; procedure, shortened: as §3
OVCAR-4 = assay: Cytotoxicity against human OVCAR4 cells assessed as cell growth at 10 uM relative to control; format: functional; conditions: read-out: Activity; procedure, shortened: as §2
OVCAR-5 = assay: Cytotoxicity against human OVCAR5 cells assessed as cell growth at 10 uM relative to control; format: functional; conditions: read-out: Activity; procedure, shortened: as §2
OVCAR-8 = assay: Cytotoxicity against human OVCAR8 cells assessed as cell growth at 10 uM relative to control; format: functional; conditions: read-out: Activity; procedure, shortened: as §2
SK-OV-3 = assay: Cytotoxicity against human SKOV3 cells assessed as cell growth at 10 uM relative to control; format: functional; conditions: read-out: Activity; procedure, shortened: as §2
[5] = Cytotoxicity against human 786-O cells assessed as cell growth at 10 uM relative to control; format: functional; conditions: 786-0, read-out: Activity; procedure, shortened: as §2
A498 = assay: Cytotoxicity against human A498 cells assessed as cell growth at 10 uM relative to control; format: functional; conditions: read-out: Activity; procedure, shortened: as §2
ACHN = assay: Cytotoxicity against human ACHN cells assessed as cell growth at 10 uM relative to control; format: functional; conditions: read-out: Activity; procedure, shortened: as §2
CAKI-1 = assay: Cytotoxicity against human CAKI-1 cells assessed as cell growth at 10 uM relative to control; format: functional; conditions: read-out: Activity; procedure, shortened: as §2
TK-10 = assay: Cytotoxicity against human TK10 cells assessed as cell growth at 10 uM relative to control; format: functional; conditions: read-out: Activity; procedure, shortened: as §3
UO-31 = assay: Cytotoxicity against human UO31 cells assessed as cell growth at 10 uM relative to control; format: functional; conditions: read-out: Activity; procedure, shortened: as §3
LOX IMVI = assay: Cytotoxicity against human LOXIMVI cells assessed as cell growth at 10 uM relative to control; format: functional; conditions: read-out: Activity; procedure, shortened: as §2
M14 = assay: Cytotoxicity against human M14 cells assessed as cell growth at 10 uM relative to control; format: functional; conditions: read-out: Activity; procedure, shortened: as §2
Malme-3M = assay: Cytotoxicity against human MALME-3M cells assessed as cell growth at 10 uM relative to control; format: functional; conditions: read-out: Activity; procedure, shortened: as §2
SK-MEL-28 = assay: Cytotoxicity against human SK-MEL-28 cells assessed as cell growth at 10 uM relative to control; format: functional; conditions: read-out: Activity; procedure, shortened: as §2
SK-MEL-5 = assay: Cytotoxicity against human SK-MEL-5 cells assessed as cell growth at 10 uM relative to control; format: functional; conditions: read-out: Activity; procedure, shortened: as §2
UACC-257 = assay: Cytotoxicity against human UACC257 cells assessed as cell growth at 10 uM relative to control; format: functional; conditions: read-out: Activity; procedure, shortened: as §3
DU-145 = assay: Cytotoxicity against human DU145 cells assessed as cell growth at 10 uM relative to control; format: functional; conditions: read-out: Activity; procedure, shortened: as §2
PC-3 = assay: Cytotoxicity against human PC3 cells assessed as cell growth at 10 uM relative to control; format: functional; conditions: read-out: Activity; procedure, shortened: as §2
SF-539 = assay: Cytotoxicity against human SF539 cells assessed as cell growth at 10 uM relative to control; format: functional; conditions: read-out: Activity; procedure, shortened: as §2
SNB-19 = assay: Cytotoxicity against human SNB19 cells assessed as cell growth at 10 uM relative to control; format: functional; conditions: read-out: Activity; procedure, shortened: as §3
SNB-75 = assay: Cytotoxicity against human SNB75 cells assessed as cell growth at 10 uM relative to control; format: functional; conditions: read-out: Activity; procedure, shortened: as §3
U-251 = assay: Cytotoxicity against human U251 cells assessed as cell growth at 10 uM relative to control; format: functional; conditions: read-out: Activity; procedure, shortened: as §3
[6] = Inhibition of human TERT expression in H1299 cells at 10 uM after 24 hrs by secreted alkaline phosphatase reporter gene assay relative to control; values are per cent of control; conditions: NCI-H1299

For CCN(CC)CC(=O)Nc1cccc2c1C(=O)c1c(NC(=O)CN(CC)CC)cccc1C2=O, the growth at 1 µM [1] was 86%, the growth at 10 µM [2] was 78% and the growth at 100 µM [3] was 50%. For the same compound, the growth at 10 µM (HL-60(TB)) was 94.7%, the growth at 10 µM (A549) was 91.7% and the growth at 10 µM (HOP-62) was 88.3%. The growth at 10 µM (HOP-92) was 93.5%, the growth at 10 µM (NCI-H226) was 85.5% and the growth at 10 µM (NCI-H23) was 97.1%. It also gave a growth at 10 µM (NCI-H460) of 97.2%, a growth at 10 µM (NCI-H522) of 88% and a growth at 10 µM (HCC 2998) of 103%. It also gave a growth at 10 µM (HCT-15) of 93.4%, a growth at 10 µM (HT-29) of 101% and a growth at 10 µM (KM12) of 119%. For the same compound, the growth at 10 µM (SW-620) was 104%, the growth at 10 µM (BT-549) was 97.4% and the growth at 10 µM [4] was 111%. For the same compound, the growth at 10 µM (MDA-MB-435) was 103%, the growth at 10 µM (MDA-MB-468) was 86.6% and the growth at 10 µM (NCI/ADR-RES) was 101%. It also gave a growth at 10 µM (T47D) of 84.8%, a growth at 10 µM (OVCAR-4) of 91.3% and a growth at 10 µM (OVCAR-5) of 101%. It also gave a growth at 10 µM (OVCAR-8) of 91.2%, a growth at 10 µM (SK-OV-3) of 103% and a growth at 10 µM [5] of 86.4%. For the same compound, the growth at 10 µM (A498) was 93.3%, the growth at 10 µM (ACHN) was 91.9% and the growth at 10 µM (CAKI-1) was 88.3%. It also gave a growth at 10 µM (TK-10) of 105%, a growth at 10 µM (UO-31) of 87.3% and a growth at 10 µM (LOX IMVI) of 89.3%. It also gave a growth at 10 µM (M14) of 98.6%, a growth at 10 µM (Malme-3M) of 112% and a growth at 10 µM (SK-MEL-28) of 117%. For the same compound, the growth at 10 µM (SK-MEL-5) was 101%, the growth at 10 µM (UACC-257) was 105% and the growth at 10 µM (DU-145) was 137%. For the same compound, the growth at 10 µM (PC-3) was 89.1%, the growth at 10 µM (SF-539) was 91.7% and the growth at 10 µM (SNB-19) was 94.1%. For the same compound, the growth at 10 µM (SNB-75) was 81.7%, the growth at 10 µM (U-251) was 100% and the level, % of control [6] was 84%.
